In ChEMBL document CHEMBL5252636, “Host-guest binding of tetracationic cyclophanes to photodynamic agents inhibits posttreatment phototoxicity and maintains antitumour efficacy” (RSC Med Chem, 2023):
One block for each compound: values may come before it. Calls of active or inactive are those of the source. No cut-off for these calls is given here.

Tests used:
[1] = Hemolytic activity in rat RBC assessed as hemolysis up to 100 microg/ml measured after 1 hr; type: toxicity, cell-based, Erythrocyte; details: red blood cells, up to 100 µg/mL, read-out: Activity
Method in brief: (§1)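 Erythrocytes from Sprague Dawley rat or human O-type were used as a 5% (v/v) suspension in normal saline. They were incubated with compound (final 0–100 µg/mL) at 37 °C for 1 h, then centrifuged at 3000 rpm for 10 min at 4 °C. Hemoglobin in the supernatant was read at 545 nm. Saline served as 0% and deionized water as 100% hemolysis.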

B16-F10 [2] = experiment: Antitumor activity against mouse B16-F10 cells implanted BALB/c mouse assessed as reduction in size at 4 mg/kg
B16-F10 [3] = experiment: Antitumor activity against mouse B16-F10 cells implanted BALB/c mouse assessed as increase in tumor cell apoptosis at 4 mg/kg, iv by tunel staining based immunohistochemical analysis
[4] = Phototoxicity in laser irradiated BALB/c mouse implanted with mouse B16-F10 cells assessed as skin injury at 4 mg/kg, followed by sunlight irradiation for 0.5 hr and measured on day 11; details: in vivo, 264 h
[5] = Phototoxicity in laser irradiated BALB/c mouse implanted with mouse B16-F10 cells assessed as pathological changes in lung at 4 mg/kg, followed by sunlight irradiation for 0.5 hr and measured on day 3 by H and E staining based analysis; details: in vivo
[6] = Phototoxicity in laser irradiated BALB/c mouse implanted with mouse B16-F10 cells assessed as pathological changes in skin at 4 mg/kg, followed by sunlight irradiation for 0.5 hr and measured on day 3 by H and E staining based analysis; details: in vivo
[7] = Phototoxicity in laser irradiated BALB/c mouse implanted with mouse B16-F10 cells assessed as hair follicle enlargement at 4 mg/kg, sc administered for 3 days followed by sunlight irradiation for 0.5 hr and […] by H and E staining based analysis; type: toxicity, organism-based; details: in vivo, iv, in the assay text read “iv administered” for “sc administered”
Method in brief: (§2)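 Female nude BALB/c mice, 7–8 weeks old, received 1×10^5 B16F10 cells s.c. on the right front back (n=8). At ~20 mm³, mice got Photofrin 4.0 mg/kg i.v. and were kept dark for 24 h. Tumours were then lit with a 635 nm laser (145 mW/cm², 7 min), followed within 30 min by compound 4.0 mg/kg i.v. On day 3 came a solar simulator (100 mW/cm², 30 min). Tumour volume (L×W²/2) was measured daily, skin imaged every 2 days, and H&E done on day 13.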

L02 = experiment: Cytotoxicity against human L02 cells assessed as reduction in cell viability up to 100 microg/ml incubated for 24 hrs by MTT assay; type: toxicity, cell-based; details: l02, 24 h, up to 100 µg/mL, in the assay text read “CCK-8 assay” for “MTT assay”
Method in brief: (§3)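 CCK-8 viability assay. H9C2 cells were grown in DMEM with 10% FBS, and L02 cells in 1640 medium with 20% FBS, both at 37 °C in 5% CO₂. Cells were seeded at 1×10^4 per well, allowed to adhere for 24 h, then exposed to 0–100 µg/mL for 24 h. CCK-8 was added for 1 h and A450 read. Viability is expressed as % of untreated cells; six independent experiments.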

[8] = Phototoxicity in laser irradiated BALB/c mouse implanted with mouse B16-F10 cells assessed as pathological changes in kidney at 4 mg/kg, sc administered for 3 days followed by sunlight irradiation for 0.5 hr and […] by H and E staining based analysis; type: toxicity, organism-based; details: in vivo, iv, in the assay text read “iv administered” for “sc administered”; method in brief: as §2
H9c2 = experiment: Cytotoxicity against rat H9c2 cells assessed as reduction in cell viability up to 100 microg/ml incubated for 24 hrs by MTT assay; type: toxicity, cell-based; details: h9c2, 24 h, up to 100 µg/mL, in the assay text read “CCK-8 assay” for “MTT assay”; method in brief: as §3
[9] = Phototoxicity in laser irradiated BALB/c mouse implanted with mouse B16-F10 cells assessed as epidermal thickening at 4 mg/kg, sc administered for 3 days followed by sunlight irradiation for 0.5 hr and […] by H and E staining based analysis; type: toxicity, organism-based; details: in vivo, iv, in the assay text read “iv administered” for “sc administered”; method in brief: as §2
[10] = Phototoxicity in laser irradiated BALB/c mouse implanted with mouse B16-F10 cells at 2 mg/kg, followed by sunlight irradiation for 24 hr in presence of dopamine; details: in vivo, 96 h
[11] = Phototoxicity in laser irradiated BALB/c mouse implanted with mouse B16-F10 cells at 2 mg/kg, followed by sunlight irradiation for 24 hr; details: in vivo, 96 h
[12] = Hemolytic activity in human RBC assessed as hemolysis up to 100 microg/ml measured after 1 hr; type: toxicity, cell-based, Erythrocyte; details: red blood cells, up to 100 µg/mL, read-out: Activity; method in brief: as §1
[13] = Phototoxicity in laser irradiated BALB/c mouse implanted with mouse B16-F10 cells assessed as increase in tumor volume at 4 mg/kg, followed by sunlight irradiation for 0.5 hr and measured on day 13; details: in vivo, 312 h
[14] = Water solubility of compound; type: physicochemical

SMILES: [Cl-].[Cl-].[Cl-].[Cl-].c1cc2ccc1C[n+]1ccc(cc1)-c1ccc3cc(ccc3c1)-c1cc[n+](cc1)Cc1ccc(cc1)C[n+]1ccc(cc1)-c1ccc3cc(ccc3c1)-c1cc[n+](cc1)C2
hemolysis at 1 h [1]: ≤ 5% | Activity (B16-F10 [2]): 26 mm3 | Activity (B16-F10 [3]): Active | Activity [4]: Non-Toxic | Activity [5]: 41% | Activity [6]: 67% | Activity [7]: Non-Toxic | Activity (L02): >= 90% | Activity [8]: 66% | Activity (H9c2): >= 90% | Activity [9]: Non-Toxic | Activity [10]: Non-Toxic | Activity [11]: Non-Toxic | hemolysis at 1 h [12]: ≤ 5% | Activity [13]: 1344 mm3

solubility [14]: 3.5 mM
SMILES: C[n+]1ccc(-c2ccc3cc(-c4cc[n+](C)cc4)ccc3c2)cc1.[Cl-].[Cl-]

solubility [14]: 20.7 mM
SMILES: C[n+]1ccc(-c2cccc3c(-c4cc[n+](C)cc4)cccc23)cc1.[Cl-].[Cl-]

solubility [14]: 13.1 mM
SMILES: C[n+]1ccc(-c2ccc(-c3cc[n+](C)cc3)c3ccccc23)cc1.[Cl-].[Cl-]
